Data published in paper PMC8546857 (Acta Pharmaceutica Sinica. B, 2021).
Entries after “also recorded” stand apart in the source; their conditions may differ. Where two headings read alike, the source gives them in different places.

Tests used:
TEAD4 = TEAD4 (Homo sapiens, UniProt Q15561); experiment: gel-based ABPP in vitro palmitoylation assay, TEAD4; type: biochemical; conditions: gel-based ABPP selectivity profiling
Summary of the method: (§1)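 Protein incubated with varying test compound concentrations, 37 °C, 2 h; flufenamic acid as positive control. Then 2.5 μmol/L palmitoyl-CoA on ice, click reaction at RT. Quenched in SDS buffer with 30 mmol/L EDTA, 95 °C, 5 min. Read by Western blot with densitometry; biological triplicates, mean ± SD.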

juvenile zebrafish = experiment: proportional growth of juvenile zebrafish; type: in vivo; conditions: 2-month-old juveniles, 0.25 μmol/L in water, 14 days
Summary of the method: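 AB wild-type zebrafish, 2 months old, both sexes equally, 10 per dish in 30 mL sterilised facility water. Water held 0.25 μmol/L test compound (final) or matching DMSO dilution for 14 days, aerated, refreshed daily; fed twice daily. Fish imaged by stereomicroscope from day 0. Fin length taken from fin base to line joining lobe tips; body length from jaw tip to caudal fin base.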

TEAD3 [1] = molecular target: T1, TEAD3 (Homo sapiens, UniProt Q99594); experiment: cellular thermal shift assay; type: cell-based; conditions: HEK293T cells, 50 μmol/L, 6 h
Summary of the method: (§2)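 HEK293T transfected with N-terminal 3×FLAG-tagged TEAD1–4, then given 50 μmol/L test compound or DMSO, 37 °C, 6 h. Cells trypsinised, PBS-washed, resuspended in PBS with protease inhibitor. Aliquots heated 3 min at set temperatures, then 3 min at room temperature. Three freeze–thaw cycles (liquid nitrogen/RT water), spin 20,000×g, 30 min, 4 °C. Soluble fraction immunoblotted for FLAG, with GAPDH.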
Target sequence in this assay (Q99594 whole entry): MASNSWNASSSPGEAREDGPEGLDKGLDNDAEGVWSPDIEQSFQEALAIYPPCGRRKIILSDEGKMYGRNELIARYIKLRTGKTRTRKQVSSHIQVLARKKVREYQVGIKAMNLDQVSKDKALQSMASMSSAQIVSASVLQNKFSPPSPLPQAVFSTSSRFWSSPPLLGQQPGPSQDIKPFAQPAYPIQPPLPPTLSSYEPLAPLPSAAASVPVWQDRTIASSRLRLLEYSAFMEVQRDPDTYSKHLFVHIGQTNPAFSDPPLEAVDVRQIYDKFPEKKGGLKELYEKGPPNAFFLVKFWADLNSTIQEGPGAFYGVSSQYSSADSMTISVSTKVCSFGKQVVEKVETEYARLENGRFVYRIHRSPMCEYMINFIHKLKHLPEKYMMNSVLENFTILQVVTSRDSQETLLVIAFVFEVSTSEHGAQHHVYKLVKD

[2] = tested on: TOP Flash beta-catenin reporter system; experiment: TOPFlash beta-catenin reporter assay; type: cell-based; conditions: HEK293T cells
Summary of the method: (§3)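 HEK293T seeded at 2 × 10^5/well. Transfected with 200 ng 8xGTIIC-Luc TEAD reporter or TOPFlash β-catenin reporter, plus 20 ng pGL4.75 Renilla as internal control. Cells then exposed to various concentrations of test compound or DMSO. Firefly and Renilla signals measured by dual-luciferase assay.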

widetype TEAD1 = widetype TEAD1 (Homo sapiens, UniProt P28347); experiment: protein thermal shift assay; type: binding; conditions: DSF
Chain of widetype TEAD1 (P28347 209-426): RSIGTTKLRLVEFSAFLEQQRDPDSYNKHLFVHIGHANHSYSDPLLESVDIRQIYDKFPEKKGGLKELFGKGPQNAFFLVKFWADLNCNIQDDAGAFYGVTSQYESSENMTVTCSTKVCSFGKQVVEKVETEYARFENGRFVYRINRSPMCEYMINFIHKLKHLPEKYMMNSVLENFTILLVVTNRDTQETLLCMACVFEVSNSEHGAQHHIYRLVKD
Summary of the method: (§4)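 Differential scanning fluorimetry. 5 μmol/L purified wild-type or mutant protein with 5× SYPRO Orange, in 20 mmol/L HEPES pH 8.5, 100 mmol/L NaCl, 2.5% DMSO, with or without test compound. Ramped 25–95 °C on a real-time PCR instrument, ROX filter. Tm calculated from raw fluorescence data.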

[3] = molecular target: TEAD3 Y223 mutated to phenylalanine (Homo sapiens, UniProt Q99594, Y230F); experiment: gel-based ABPP assay, TEAD3 Y223F mutant; type: biochemical
Chain of TEAD3 Y223 mutated to phenylalanine (Q99594 219-435 Y230F): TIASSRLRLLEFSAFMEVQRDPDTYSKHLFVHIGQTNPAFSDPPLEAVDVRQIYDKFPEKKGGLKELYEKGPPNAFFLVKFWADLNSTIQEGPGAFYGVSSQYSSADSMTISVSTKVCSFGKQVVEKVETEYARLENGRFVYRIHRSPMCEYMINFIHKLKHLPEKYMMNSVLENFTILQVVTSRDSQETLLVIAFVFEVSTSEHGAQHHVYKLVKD
Summary of the method: as §1

TEAD2 = TEAD2 (Homo sapiens, UniProt Q15562); experiment: gel-based ABPP in vitro palmitoylation assay, TEAD2; type: biochemical; conditions: gel-based ABPP selectivity profiling
Chain of TEAD2 (Q15562 217-447): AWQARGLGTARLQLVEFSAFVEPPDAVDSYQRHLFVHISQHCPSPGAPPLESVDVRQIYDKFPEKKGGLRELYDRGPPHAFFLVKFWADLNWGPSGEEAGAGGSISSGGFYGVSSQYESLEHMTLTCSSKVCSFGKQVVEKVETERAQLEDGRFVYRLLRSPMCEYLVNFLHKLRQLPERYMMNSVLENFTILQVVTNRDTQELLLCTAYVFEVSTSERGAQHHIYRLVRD
Summary of the method: as §1

GAL4-TEAD3 = GAL4-TEAD3 (Homo sapiens, UniProt Q99594); experiment: GAL4-Luc reporter assay, GAL4-TEAD3; type: cell-based
Chain of GAL4-TEAD3 (Q99594 2-435): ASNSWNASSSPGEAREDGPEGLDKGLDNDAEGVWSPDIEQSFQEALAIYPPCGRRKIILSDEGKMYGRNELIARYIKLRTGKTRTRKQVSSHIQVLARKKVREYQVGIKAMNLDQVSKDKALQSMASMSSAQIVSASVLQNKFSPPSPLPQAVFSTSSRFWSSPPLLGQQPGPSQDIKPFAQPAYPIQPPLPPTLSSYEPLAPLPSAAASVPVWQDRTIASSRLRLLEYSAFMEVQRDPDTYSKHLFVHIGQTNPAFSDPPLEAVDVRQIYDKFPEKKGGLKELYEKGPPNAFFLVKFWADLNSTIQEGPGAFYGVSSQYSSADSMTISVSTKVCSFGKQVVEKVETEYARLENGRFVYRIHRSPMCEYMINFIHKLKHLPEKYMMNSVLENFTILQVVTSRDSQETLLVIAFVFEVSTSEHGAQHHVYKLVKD
Chain of GAL4-TEAD3 (P46937 whole entry partner, the tested form may be a part): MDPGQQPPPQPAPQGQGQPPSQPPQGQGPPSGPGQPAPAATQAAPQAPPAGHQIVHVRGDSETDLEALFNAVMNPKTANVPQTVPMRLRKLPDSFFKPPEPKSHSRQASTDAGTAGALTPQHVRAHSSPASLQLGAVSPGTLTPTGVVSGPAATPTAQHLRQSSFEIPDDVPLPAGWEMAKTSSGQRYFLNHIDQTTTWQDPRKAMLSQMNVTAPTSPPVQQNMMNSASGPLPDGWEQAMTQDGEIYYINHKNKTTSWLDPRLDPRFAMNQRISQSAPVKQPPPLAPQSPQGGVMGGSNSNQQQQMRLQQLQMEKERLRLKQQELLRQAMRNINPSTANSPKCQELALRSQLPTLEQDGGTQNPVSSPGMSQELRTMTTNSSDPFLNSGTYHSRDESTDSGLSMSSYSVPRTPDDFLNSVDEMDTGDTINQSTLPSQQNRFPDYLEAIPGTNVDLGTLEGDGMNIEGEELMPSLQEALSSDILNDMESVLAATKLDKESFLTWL
Summary of the method: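 HEK293T cells (DMEM, 10% FBS, 1% penicillin/streptomycin) co-transfected with a GAL4-Luc reporter (secreted luciferase, 9×GAL4 binding elements), a GAL4-DBD-fused TEAD1, TEAD2, TEAD3 or TEAD4 expression vector, and a YAP-expressing plasmid. Test compound at the specified concentration, 37 °C, 12 h; luciferase signal read on a plate reader. Mean of three technical replicates.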

[4] = molecular target: TEAD3-YBD recombinant protein (Homo sapiens, UniProt Q99594); experiment: gel-based ABPP in vitro palmitoylation assay, TEAD3; type: biochemical; conditions: for inhibition of TEAD3 palmitoylation: click-based ABPP assay
Chain of TEAD3-YBD recombinant protein (Q99594 219-435): as the sequence (Q99594 219-435 Y230F) above, with F12Y counted along it
Summary of the method: as §1

TEAD1 C359S = TEAD1 C359S (Homo sapiens, UniProt P28347, C359S); experiment: protein thermal shift assay; type: binding; conditions: DSF
Chain of TEAD1 C359S (P28347 209-426 C359S): as the sequence (P28347 209-426) above, with C151S counted along it
Summary of the method: as §4

TEAD3-YBD C371A mutant = TEAD3-YBD C371A mutant (Homo sapiens, UniProt Q99594, C368A); experiment: protein thermal shift assay; type: binding; conditions: DSF
Chain of TEAD3-YBD C371A mutant (Q99594 219-435 C368A): as the sequence (Q99594 219-435 Y230F) above, with F12Y, C150A counted along it
Summary of the method: as §4

wild-type TEAD3-YBD = wild-type TEAD3-YBD (Homo sapiens, UniProt Q99594); experiment: protein thermal shift assay; type: binding; conditions: DSF
Chain of wild-type TEAD3-YBD (Q99594 219-435): as the sequence (Q99594 219-435 Y230F) above, with F12Y counted along it
Summary of the method: as §4

TEAD1-YBD = TEAD1-YBD (Homo sapiens, UniProt P28347); experiment: gel-based ABPP in vitro palmitoylation assay, TEAD1; type: biochemical; conditions: gel-based ABPP selectivity profiling
Chain of TEAD1-YBD (P28347 209-426): as the sequence (P28347 209-426) above
Summary of the method: as §1

[5] = tested on: 8xGTIIC-Luc TEADs reporter; experiment: TEAD luciferase reporter assay; type: cell-based; conditions: HEK293T cells, compared with DC-TEADin1072-N1
Summary of the method: as §3

TEAD1 [6] = molecular target: T2, TEAD1 (Homo sapiens, UniProt P28347); experiment: intact protein mass spectrometry, TEAD1; type: binding; conditions: excessive compound, 24 h at 4 °C
Summary of the method: (§5)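 Intact-mass LC/MS. Protein diluted to 1 mg/mL in water with 0.1% formic acid; 2 μg injected. Separated on a PLRP-S column with a 15-min water/acetonitrile (0.1% formic acid) gradient at 0.300 mL/min. Analysed on an Orbitrap Fusion with HESI source (capillary 350 °C, 3.5 kV).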
Target sequence in this assay (P28347 209-426): as above

TEAD‒YAP interaction [7] = molecular target: T3, TEAD‒YAP interaction (Homo sapiens, UniProt Q99594); experiment: fluorescence polarization assay with FITC-labeled YAP peptide; type: binding; conditions: FP assay, FITC-YAP(61-100), TEAD3 protein
T3 sequence (Q99594 219-435): as the sequence (Q99594 219-435 Y230F) above, with F12Y counted along it
T3 sequence (P46937 61-100 partner limits assumed): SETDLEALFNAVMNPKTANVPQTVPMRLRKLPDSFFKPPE
Summary of the method: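 Then 30 nmol/L FITC-YAP(61–100) added for 30 min at room temperature. Polarisation read at ex 480/em 520 nm. Unlabelled synthetic YAP peptide as positive control; triplicates.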

TEAD3 [8] = molecular target: T1, TEAD3; experiment: intact protein mass spectrometry, TEAD3; type: binding; conditions: excessive compound, 24 h at 4 °C
Summary of the method: as §5
Target sequence in this assay (Q99594 219-435): as the sequence (Q99594 219-435 Y230F) above, with F12Y counted along it

TEAD1 [9] = molecular target: T2, TEAD1; experiment: cellular thermal shift assay; type: cell-based; conditions: HEK293T cells, 50 μmol/L, 6 h
Summary of the method: as §2
Target sequence in this assay (P28347 whole entry, the tested form may be a part): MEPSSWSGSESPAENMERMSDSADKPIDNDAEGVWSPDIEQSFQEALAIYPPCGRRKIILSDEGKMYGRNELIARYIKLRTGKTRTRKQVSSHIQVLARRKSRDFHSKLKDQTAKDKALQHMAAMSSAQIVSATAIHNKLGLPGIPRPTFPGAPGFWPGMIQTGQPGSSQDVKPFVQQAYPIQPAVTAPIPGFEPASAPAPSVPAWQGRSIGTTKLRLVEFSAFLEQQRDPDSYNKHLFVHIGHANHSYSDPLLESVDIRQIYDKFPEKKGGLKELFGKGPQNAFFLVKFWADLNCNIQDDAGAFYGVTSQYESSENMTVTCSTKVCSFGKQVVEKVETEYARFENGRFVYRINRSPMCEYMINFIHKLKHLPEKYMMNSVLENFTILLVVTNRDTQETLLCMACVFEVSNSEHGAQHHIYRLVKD

TEAD1-YBD C359A mutant = TEAD1-YBD C359A mutant (Homo sapiens, UniProt P28347, C359A); experiment: protein thermal shift assay; type: binding; conditions: DSF
Chain of TEAD1-YBD C359A mutant (P28347 209-426 C359A): as the sequence (P28347 209-426) above, with C151A counted along it

TEAD‒YAP interaction [10] = molecular target: T3, TEAD‒YAP interaction; conditions: FP assay; cited from earlier work

Chain of TEAD4 (Q15561 217-434): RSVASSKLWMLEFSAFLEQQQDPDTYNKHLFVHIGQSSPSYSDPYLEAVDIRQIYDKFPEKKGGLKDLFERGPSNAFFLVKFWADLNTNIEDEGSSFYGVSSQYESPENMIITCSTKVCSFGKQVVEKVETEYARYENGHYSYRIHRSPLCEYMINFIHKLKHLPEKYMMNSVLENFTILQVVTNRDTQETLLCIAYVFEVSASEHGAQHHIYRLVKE

SMILES	inhibition of TEAD4 palmitoylation (TEAD4)	ectopic or tumorous growth (juvenile zebrafish)	body growth rate (juvenile zebrafish; vs DMSO)	body length (juvenile zebrafish; vs DMSO)	growth rate of the caudal fin (juvenile zebrafish; vs DMSO)	thermal stability / soluble fraction of TEAD3 in intact cells (TEAD3 [1])	inhibition of TEAD2 palmitoylation (TEAD2)	inhibition of TEAD3 palmitoylation [4]	effect on thermal stability of TEAD3 C371A mutant (TEAD3-YBD C371A mutant)	further results
C=CC(=O)N1CCCN(CCCOCc2ccccc2)C1 [DC-TEAD3in03, 1-(3-(3-(Benzyloxy)propyl)tetrahydropyrimidin-1(2H)-yl)prop-2-en-1-one]	sparing	no ectopic or tumorous growth	did not observe a significant difference	did not observe a significant difference	reduced the growth rate; also recorded: selective reduction	increased the soluble fraction; also recorded: significantly increases the content of TEAD3 soluble contents	sparing	potent inhibition	minimal effect	effect on TOP Flash beta-catenin reporter [2]: minimal effect; effect on thermal stability of wild-type TEAD1 (widetype TEAD1): minimal effect; IC50 [3]: ~18500 nM; IC50 (GAL4-TEAD3): 1150 nM; selectivity over other TEAD isoforms ([4]; TEAD3 versus other TEAD isoforms, ABPP assays): 100 fold; effect on thermal stability of TEAD1 C359S mutant (TEAD1 C359S): minimal effect; effect on thermal stability of TEAD3 protein (wild-type TEAD3-YBD): significantly improved; inhibition of TEAD1 palmitoylation (TEAD1-YBD): selectively inhibited; TEAD reporter activity [5]: significant reduction
C=CC(=O)N1CCC(CCOc2ccccc2)CC1 [DC-TEADin1072, 1-(4-(2-Phenoxyethyl)piperidin-1-yl)prop-2-en-1-one]	sparing	No obvious ectopic or tumorous growth	decreased significantly; also recorded: reduction	nearly significantly different	reduced; also recorded: reduction	increase the thermal stability	sparing		significantly abolished the compound effect	difference in mass of TEAD1 protein after incubation (TEAD1 [6]): +259.5 Da; tail (caudal fin) length (juvenile zebrafish; vs DMSO): no differences; effect on TEAD‒YAP interaction (TEAD‒YAP interaction [7]): minimal effect; difference in mass of TEAD3 protein after incubation (TEAD3 [8]): +259.5 Da; IC50 [4]: 580 ± 120 nM; thermal stability of TEAD1 in intact cells (TEAD1 [9]): increase the thermal stability; effect on thermal stability of TEAD1-YBD C359A mutant (TEAD1-YBD C359A mutant): significantly abolished the compound effect
C=CC(=O)N1CCN(CCCOCc2ccccc2)CC1 [DC-TEAD3in02, 1-(4-(3-(Benzyloxy)propyl)piperazin-1-yl)prop-2-en-1-one]								potent inhibition		
C=CC(=O)N1CCC(O)(CCCOCc2ccccc2)CC1 [DC-TEAD3in01, 1-(4-(3-(Benzyloxy)propyl)-4-hydroxypiperidin-1-yl)prop-2-en-1-one]								potent inhibition		
CCC(=O)N1CCC(CCOc2ccccc2)CC1 [DC-TEADin1072-N1, 1-(4-(2-Phenoxyethyl)piperidin-1-yl)propan-1-one]								minimal inhibition		
O=C(O)c1ccccc1Nc1cccc(C(F)(F)F)c1 [flufenamic acid]										effect on TEAD‒YAP interaction (TEAD‒YAP interaction [10]): minimal effect
